Reference: ChEMBL document CHEMBL1124867, “Synthesis and antiviral activity of monofluoro and difluoro analogues of pyrimidine deoxyribonucleosides against human immunodeficiency virus (HIV-1)” (J Med Chem, 1990)

How the values were obtained:
[1] = system: C8166; assay: Antiviral activity against HIV-1 (RF strain) in C8166 cells; type: functional, cell-based; conditions: Homo sapiens
Outline: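 HIV-1 RF strain in C8166 cells, 3-day incubation with compound at various concentrations (highest tested 100 μM). Virus in culture medium quantified by p24 antigen-capture ELISA (primary antiserum against p24, horseradish peroxidase detection), colour read spectrophotometrically and plotted against concentration; IC50 = concentration reducing virus levels by 50%.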

[2] = system: C8166; assay: Concentration of compound that inhibits incorporation of radiolabeled amino acids by 50 %; type: functional; conditions: Homo sapiens, read-out: CD50 (the source's name)
Outline: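 C8166 cells (2 × 10⁵) exposed to compound at various concentrations for 3 days, washed, then given ¹⁴C protein hydrolysate for a further 24 h. Cells harvested and washed, ¹⁴C incorporation counted by scintillation, radioactivity plotted against concentration; CD50 = concentration inhibiting label incorporation by 50%.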

**Q.** For O=c1ccn(C2OC(CO)C(F)C2F)c(=O)[nH]1 (configuration not stated), which IC50 [1] is on record?
**A.** > 100 µM

**Q.** How did the IC50 [1] turn out when O=c1ccn(C2OC(CO)CC2F)c(=O)[nH]1 (configuration not stated) was run?
**A.** > 100 µM

**Q.** What does the source list for Nc1ccn([C@H]2CC[C@@H](CO)O2)c(=O)n1 [ZALCITABINE]?
**A.** CC50 [2]: 1000 µM; IC50 [1]: 0.125 µM

**Q.** Which results are given for Nc1ccn([C@@H]2O[C@H](CO)C=C2F)c(=O)n1?
**A.** CC50 [2]: 30 µM; IC50 [1]: 10 µM

**Q.** Which CC50 [2] does the source give for Cc1cn([C@@H]2O[C@H](CO)C=C2F)c(=O)[nH]c1=O here?
**A.** > 1000 µM

**Q.** What about the IC50 [1] of the same molecule?
**A.** 100 µM

**Q.** With Nc1ccn(C2OC(CO)CC2F)c(=O)n1 (configuration not stated) as the molecule, how does the IC50 [1] read?
**A.** > 100 µM

**Q.** With Cc1cn([C@H]2C[C@H](N=[N+]=[N-])[C@@H](CO)O2)c(=O)[nH]c1=O [ZIDOVUDINE] as the molecule, how does the CC50 [2] read?
**A.** > 1000 µM

**Q.** What about the IC50 [1] of the same molecule?
**A.** 0.0085 µM

**Q.** Nc1ccn(C2OC(CO)C(F)C2F)c(=O)n1 (configuration not stated) was tested. Which CC50 [2] did it give?
**A.** > 100 µM

**Q.** And the IC50 [1]?
**A.** 10 µM

**Q.** What does the source list for Nc1ccn([C@@H]2O[C@H](CO)C[C@@H]2F)c(=O)n1?
**A.** CC50 [2]: 500 µM; IC50 [1]: 0.7 µM

**Q.** Which IC50 [1] does the source give for O=c1ccn(C2OC(CO)C=C2F)c(=O)[nH]1 (configuration not stated) here?
**A.** > 100 µM

**Q.** How did the IC50 [1] turn out when Nc1nc(=O)n(C2OC(CO)CC2F)cc1F (configuration not stated) was run?
**A.** > 100 µM
